In PubChem BioAssay:
Results filed as inconclusive are left out.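 How the source made its calls, unless noted: active means cell viability at or below a set limit in both duplicate runs, the limit being the all-compound median minus 4 SD (cut at about 23% in these data, passing the limit was not always enough); inconclusive means no clear call, values can overlap the other calls; inactive means the rest.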

Assays:
[1] = OD615 S. cerevisiae growth inhibition, permissive medium, pilot counter-assay, permissive growth control for S. cerevisiae lifespan shortening project (AID 705;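 active means growth inhibition above 25% in both replicates, a cutoff set 3 SD above the mean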); conditions: OD615, 24 h, at 10 µM, active compounds read high
Procedure, shortened: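 System: S. cerevisiae with engineered DeaD lifespan system. Medium: SC raffinose/galactose permissive medium. Doses: single compound dose of 10 µM, 0.25% DMSO final. Schedule: 24 h exposure, 30 °C. Measured by: OD615 turbidity read. Read-out: growth inhibition.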

[2] = Restrictive medium S. cerevisiae growth inhibition, OD615, pilot screen of yeast lifespan reduction project, restrictive growth control (AID 706;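 active means growth inhibition above a set limit, 3 SD over mean compound inhibition, in both replicates, cut at about 43% in these data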;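 further: modified DeaD lifespan yeast strain shifted to restrictive glucose medium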); conditions: OD615, 48 h, at 10 µM, active compounds read high
Procedure, shortened: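 Assay system – genetically modified Saccharomyces cerevisiae, DeaD replicative lifespan assay strain · Medium – CSMM-D glucose medium · Doses – 10 µM compound, 0.25% DMSO · Times – 4 h pre-incubation, 48 h exposure at 30 °C · Signal – optical density at 615 nm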

[3] = viability gain of MRP-1-high H69AR cells under doxorubicin, pilot screen, MRP-1 activator project, CellTiter-Glo, duplicate (AID 807;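 active means viability increase at or above a cutoff of the median across tested compounds plus 3 SD, cut at about 8.5% in these data, passing the limit was not always enough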;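 further: compound pretreatment 18-22 h then 72 h combined with doxorubicin; 0% = doxorubicin alone and 100% = vehicle without doxorubicin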); conditions: H69AR viability with doxorubicin, CellTiter-Glo luminescence; at 10 µM; active compounds read high
[4] = growth suppression of beta-catenin knockout HCT116, pilot screen, human colon tumor cells (AID 823); conditions: CellTiter-Glo, 60 h, at 10 µM, active compounds read low;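 further: 0% = wells killed by 20 µM Hyamine and 100% = untreated DMSO cell wells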
[5] = growth suppression of PTEN-deleted HCT116, pilot screen, cell-based, HCT116 clonal line, CellTiter-Glo (AID 824;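 active means viability at or below 27.92% in each of two runs, the all-compound median minus 4 SD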;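 further: 0% = 20 µM Hyamine control and 100% = vehicle cell control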); conditions: 60 h, at 10 µM, active compounds read low
[6] = inhibitors of the yeast RAM network, pilot screen, dse1pr::URA3 reporter, 5-FOA selection (AID 869;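 active means inhibition over a set limit, the all-compound mean plus 3 SD, in both replicate runs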;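 further: 0% = DMSO wells with no growth and 100% = 10 µM 1-NA-PP1 with full growth; RAM network block rescues cells from 5-FOA so hits raise OD615 growth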); conditions: S. cerevisiae dse1pr::URA3 5-FOA growth, OD615, 2 d; at 10 µM; active compounds read high; strain carries analog-sensitive mutant Cbk1 kinase
[7] = RAM signaling pathway blockade in yeast – S. cerevisiae, Pdr1DBD-CYC8 efflux-inhibited sensitized strain, primary screen (AID 1298;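 active means RAM network inhibition above 8.4% in each of two replicates, 3 SD over the compound average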;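 further: 0% = DMSO untreated cells without growth and 100% = 10 µM 1-NA-PP1 full growth; higher means more yeast growth rescued from 5-FOA killing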); conditions: S. cerevisiae cbk1-as DSE1-URA3 strain, 5-FOA growth OD615, 2 d; at 50 µM; active compounds read high

COc1ccc2oc(C(=O)C3CC3)c(NC(=O)CCCN3C(=O)c4ccccc4C3=O)c2c1
inactive: growth inhibition [1] 2.6% | growth inhibition [2] 6.11% | viability increase [3] -3.63% | viability [4] 102% | viability [5] 93.6% | inhibition [6] 0.995% | RAM network inhibition [7] 3.53%

COc1ccccc1-c1cc(N)n(S(=O)(=O)c2ccc(F)c(C)c2)n1
inactive: growth inhibition [1] -9.16% | growth inhibition [2] -5.82% | viability increase [3] -3.08% | viability [4] 55% | viability [5] 64% | inhibition [6] 4.39% | RAM network inhibition [7] 3.97%

CCOCCCNC(=O)c1cccs1
inactive: growth inhibition [1] -5.41% | growth inhibition [2] -4.17% | viability increase [3] -1.31% | viability [4] 91% | viability [5] 94.4% | inhibition [6] 2.22% | RAM network inhibition [7] 0.76%

O=C(c1cc(F)c(F)cc1Cl)N1CCCCC1
inactive: growth inhibition [1] -2.35% | growth inhibition [2] 1.34% | viability increase [3] -1.35% | viability [4] 92.1% | viability [5] 90.6% | inhibition [6] 2.08% | RAM network inhibition [7] 2.31%

CC1CCCC(C)N1c1nnc(N)s1 (configuration not stated)
inactive: growth inhibition [1] 0.52% | growth inhibition [2] 30.8% | viability increase [3] -1.42% | viability [4] 104% | viability [5] 102% | inhibition [6] 0.385% | RAM network inhibition [7] 0.17%

COCCOC(=O)C1=C(C)NC2=C(C(=O)CCC2)C1c1ccc2c(c1)OCO2 (configuration not stated)
inactive: growth inhibition [1] -3.56% | growth inhibition [2] -17.8% | viability increase [3] -2.23% | viability [4] 93.9% | viability [5] 93% | inhibition [6] 1.08% | RAM network inhibition [7] 0.14%

CC(=O)c1ccc(-n2nncc2C)cc1
inactive: growth inhibition [1] -4.02% | growth inhibition [2] -11.6% | viability increase [3] -3.63% | viability [4] 108% | viability [5] 95.6% | inhibition [6] 0.965% | RAM network inhibition [7] 2.75%

NC(=O)c1ccsc1NC(=O)c1ccc(S(=O)(=O)N2CCCCC2)cc1
inactive: growth inhibition [1] -4.08% | growth inhibition [2] -4.94% | viability increase [3] -0.57% | viability [4] 71.9% | viability [5] 58.3% | inhibition [6] 1.47% | RAM network inhibition [7] 2.41%

Cc1cc2cc(CNS(=O)(=O)N(C)C)ccc2[nH]1
inactive: growth inhibition [1] 0.12% | growth inhibition [2] -6.88% | viability increase [3] -0.59% | viability [4] 101% | viability [5] 106% | inhibition [6] 1.48% | RAM network inhibition [7] 3.27%

Cc1ccc(C)c2c1sc(=NC(=O)CN1C(=O)CCC1=O)n2C
inactive: growth inhibition [1] -15% | growth inhibition [2] -2.54% | viability increase [3] -1.69% | viability [4] 88% | viability [5] 83.2% | inhibition [6] 2.84% | RAM network inhibition [7] 5.96%

Cn1c(SCc2nc3ccccc3[nH]2)nnc1-c1cccnc1
inactive: growth inhibition [1] 3.69% | growth inhibition [2] 24.8% | viability increase [3] -2.45% | viability [4] 95.1% | viability [5] 99.1% | inhibition [6] 2.94% | RAM network inhibition [7] 5.38%

CCCSc1nnc(Cn2c(=O)sc3ccccc32)n1C
inactive: growth inhibition [1] -15.8% | growth inhibition [2] -38% | viability increase [3] -2.24% | viability [4] 94.3% | viability [5] 87.1% | inhibition [6] 0.415% | RAM network inhibition [7] -0.25%

CC(C)N(CCCNC(=O)CC1Oc2ccccc2NC1=O)Cc1ccccc1 (configuration not stated)
inactive: growth inhibition [1] 2.46% | growth inhibition [2] 10.3% | viability increase [3] -1.49% | viability [4] 89.3% | viability [5] 97.7% | inhibition [6] 0.47% | RAM network inhibition [7] 3.18%

Cc1cccc(-n2c(Cc3cc(=O)[nH]c(=O)[nH]3)nnc2SCC(=O)N2CCCCC2)c1
inactive: growth inhibition [1] 4% | growth inhibition [2] 16.8% | viability increase [3] -0.52% | viability [4] 106% | viability [5] 87.8% | inhibition [6] 3.3% | RAM network inhibition [7] -0.11%

O=C(OCCN1C(=O)c2ccccc2C1=O)c1cc2ccccc2o1
inactive: growth inhibition [1] -11.6% | growth inhibition [2] -4.04% | viability increase [3] 0.07% | viability [4] 97.3% | viability [5] 99.1% | inhibition [6] 2.92% | RAM network inhibition [7] 3.68%

CCOc1ccc(C2CC(=O)NC(SC)=C2C#N)cc1 (configuration not stated)
inactive: growth inhibition [1] -15.8% | growth inhibition [2] -15.5% | viability increase [3] -2.65% | viability [4] 104% | viability [5] 94.9% | inhibition [6] 0.595% | RAM network inhibition [7] 6.38%

O=C1N/C(=N/c2ccccn2)SC1Cc1ccccc1 (configuration not stated)
inactive: growth inhibition [1] 0.405% | growth inhibition [2] 1.97% | viability increase [3] 0.48% | viability [4] 102% | viability [5] 93.6% | inhibition [6] 3.98% | RAM network inhibition [7] 6.35%

O=C(NCc1ccccn1)c1ccc2ccccc2n1
inactive: growth inhibition [1] 4.58% | growth inhibition [2] -7.25% | viability increase [3] -1.47% | viability [4] 111% | viability [5] 102% | inhibition [6] 1.32% | RAM network inhibition [7] 5.32%

CCn1ccc(C(=O)Nc2ccc(Cl)cn2)n1
inactive: growth inhibition [1] -9.65% | growth inhibition [2] 11.6% | viability increase [3] -1.34% | viability [4] 93.6% | viability [5] 93.9% | inhibition [6] 1.48% | RAM network inhibition [7] 3.03%

CN1CCN(Cc2c(O)ccc3occ(C(=O)c4ccccc4)c23)CC1
inactive: growth inhibition [1] -13% | growth inhibition [2] -16.2% | viability increase [3] -4% | viability [4] 73% | viability [5] 79% | inhibition [6] 1.56% | RAM network inhibition [7] 7.8%

Cn1c(C(=O)N2CCN(C(=O)c3ccco3)CC2)cc2c(=O)n(C)c3ccccc3c21
inactive: growth inhibition [1] -3.88% | growth inhibition [2] 5.88% | viability increase [3] -4.21% | viability [4] 92.9% | viability [5] 87% | inhibition [6] 0.83% | RAM network inhibition [7] 2.87%

O=C(c1cnn2ccccc12)N(Cc1ccco1)C1CCCC1
inactive: growth inhibition [1] -12% | growth inhibition [2] -4.11% | viability increase [3] -3.08% | viability [4] 70% | viability [5] 69.8% | inhibition [6] 2.74% | RAM network inhibition [7] 1.62%

O=C(NC1CCS(=O)(=O)C1)c1ccccc1C(=O)c1ccccc1 (configuration not stated)
inactive: growth inhibition [1] -15.2% | growth inhibition [2] -9.07% | viability increase [3] -0.35% | viability [4] 102% | viability [5] 99.1% | inhibition [6] 2.46% | RAM network inhibition [7] 9.61%

COc1cc(=O)[nH]c(=O)n1C(=O)Cc1ccccc1
inactive: growth inhibition [1] -1.48% | growth inhibition [2] -1.73% | viability increase [3] 0% | viability [4] 97.4% | viability [5] 104% | inhibition [6] -0.145% | RAM network inhibition [7] 4.08%

Cc1ccc(C(=O)Nc2nc3ccccc3n2CCN2CCCC2)cc1
inactive: growth inhibition [1] -11.4% | growth inhibition [2] -2% | viability increase [3] -5.99% | viability [4] 37.4% | viability [5] 51.5% | inhibition [6] 0.665% | RAM network inhibition [7] 7.05%

Nc1nc2n(n1)C(c1ccc(Cl)cc1)CC(c1ccc(F)cc1)N2 (configuration not stated)
inactive: growth inhibition [1] -3.33% | growth inhibition [2] 13% | viability increase [3] 5.31% | viability [4] 92.5% | viability [5] 80.8% | inhibition [6] 0.43% | RAM network inhibition [7] 5.91%

Brc1cccc(-c2nc(-c3ccncc3)no2)c1
inactive: growth inhibition [1] -7.69% | growth inhibition [2] 7.9% | viability increase [3] -3.4% | viability [4] 90.4% | viability [5] 80% | inhibition [6] -0.445% | RAM network inhibition [7] 3.3%

COc1ccc(C2CC(C(F)(F)F)n3nc(C(=O)O)c(Cl)c3N2)cc1OC (configuration not stated)
inactive: growth inhibition [1] -2.51% | growth inhibition [2] -1.92% | viability increase [3] 0.25% | viability [4] 105% | viability [5] 97.6% | inhibition [6] 0.77% | RAM network inhibition [7] 2.86%

O=C(c1ccc(Br)o1)N1CCN=C1SCc1cccnc1
inactive: growth inhibition [1] -14.4% | growth inhibition [2] -6.34% | viability increase [3] 2.52% | viability [4] 90.4% | viability [5] 87.6% | inhibition [6] 2.11% | RAM network inhibition [7] 3.23%

COCc1nc(-c2ccc(-c3ccc(OC)cc3)nc2OC)no1
inactive: growth inhibition [1] 11.9% | growth inhibition [2] 3.28% | viability increase [3] -0.98% | viability [4] 71% | viability [5] 72.2% | inhibition [6] 1% | RAM network inhibition [7] 2.1%

CCOc1cc(C2NC(=O)NC(O)(C(F)(F)F)C2C(=O)c2ccc(Cl)cc2)ccc1O (configuration not stated)
inactive: growth inhibition [1] -3.6% | growth inhibition [2] -4.53% | viability increase [3] -1.34% | viability [4] 86.7% | viability [5] 94.3% | inhibition [6] 1.62% | RAM network inhibition [7] -0.26%

CCC(C(=O)OC)n1cnc2c(nnn2-c2cccc(Cl)c2)c1=O (configuration not stated)
inactive: growth inhibition [1] -3.35% | growth inhibition [2] -0.405% | viability increase [3] 1.21% | viability [4] 100% | viability [5] 92.1% | inhibition [6] 0.145% | RAM network inhibition [7] 4.91%

Cc1nnc(NC(=O)CSc2nnc(Cc3cccn3C)n2-c2cccc(C(F)(F)F)c2)s1
inactive: growth inhibition [1] -1.29% | growth inhibition [2] 13.7% | viability increase [3] -3.3% | viability [4] 98.8% | viability [5] 94% | inhibition [6] 0.075% | RAM network inhibition [7] 3.85%

COc1ccc(C2C(C(=O)c3ccco3)=C(O)C(=O)N2Cc2cccnc2)cc1OC (configuration not stated)
inactive: growth inhibition [1] -4.18% | growth inhibition [2] 6.84% | viability increase [3] -3.78% | viability [4] 102% | viability [5] 98.7% | inhibition [6] 0.875% | RAM network inhibition [7] 0.66%

COc1cccc(C2c3c(oc4ccccc4c3=O)C(=O)N2c2ccccn2)c1 (configuration not stated)
inactive: growth inhibition [1] -2.5% | growth inhibition [2] -15.9% | viability increase [3] 0.48% | viability [4] 92.4% | viability [5] 97.2% | inhibition [6] 0.28% | RAM network inhibition [7] 4.39%

O=C(NCCOC(=O)c1ccncc1)c1ccccc1
inactive: growth inhibition [1] -0.685% | growth inhibition [2] -1.32% | viability increase [3] -0.4% | viability [4] 99.2% | viability [5] 99.7% | inhibition [6] 1.27% | RAM network inhibition [7] 3.05%
